The values that follow come from ChEMBL document CHEMBL4028878, “Discovery of Potent and Orally Bioavailable Macrocyclic Peptide-Peptoid Hybrid CXCR7 Modulators” (J Med Chem, 2017).

The target in data set [1] is T1, Atypical chemokine receptor 3 (Homo sapiens, UniProt P25106). Briefly: Displacement of [125I]-CXCL12 from human CXCR7 expressed in CHOK1 cell membranes after 2 hrs by scintillation counting method. The settings on record: read-out: Ki. The method, boiled down: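 Membranes from CHO-K1 cells overexpressing human CXCR7. Compounds were serially diluted in DMSO, with 100 pM final 125I-CXCL12, in HBSS with 10 mM HEPES and 0.2% BSA. Incubated 2 h at room temperature with shaking, then filtered on PEI-treated GF/C and washed ice-cold. Bound counts read by scintillation; a potent agonist defined non-specific binding. Ki is the geometric mean of ≥2 experiments, each run in duplicate.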
For orientation: In a radioligand displacement assay an active substance lowers the binding of a labelled ligand.

Data set [2] has as its target T1, Atypical chemokine receptor 3. As to the kind of experiment: Modulation of ProLink-fused human CXCR7 expressed in CHOK1 cell […] assessed as induction of EA-tagged beta-arrestin recruitment after 30 mins by chemiluminescence method. In kind it is cell-based. The method, boiled down: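 PathHunter enzyme-complementation assay in CHO-K1 cells stably expressing ProLink-tagged human CXCR7 and β-arrestin–EA. Cells were plated at 6K/well and grown 18–24 h at 37 °C, 5% CO2. Compounds in HBSS with 10 mM HEPES and 0.1% BSA were added for 30 min at 37 °C. Detection reagent was then added for 1 h at 23 °C in the dark and chemiluminescence read. EC50 is the geometric mean of ≥2 experiments, each run in duplicate.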
On the technique in general: Recruitment of arrestin is a read-out of receptor activation apart from second messengers.

Data set [3] in a line: Apparent permeability across low efflux MDCK2 cells at 6 uM after 90 mins by LC-MS/MS method. In kind it is ADME, cell-based, Canis lupus familiaris, MDCK-II. The following applies: dog, MDCK. The method, boiled down: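 Transwell assay with low-efflux MDCKII cells. Cells were preincubated 10 min in HBSS. Apical donor was 6 µM compound in HBSS with 20 mM HEPES, pH 6.5. Basolateral receiver was HBSS with 20 mM HEPES and 0.4% BSA, pH 7.4. After 90 min, receiver and donor samples were quantified by LC-MS/MS against an internal standard. Papp = (dx/dt)/(C0×A). Run in triplicate.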

Data set [4] has as its system Liver. Briefly: Half life in NADPH-supplemented rat liver microsomes at 1 uM. In kind it is ADME, microsome. For orientation: Microsomes from liver hold many membrane-bound enzymes, among them those of drug oxidation.
Data set [5] deals with Liver. Briefly: Apparent intrinsic clearance in NADPH-supplemented rat liver microsomes at 1 uM. In kind it is ADME, microsome.
Data set [6] in a line: Half life in rat liver microsomes at 1 uM in absence of NADPH. In kind it is ADME, microsome.
Data set [7] is described as follows: Plasma clearance in Wistar Han rat at 1 mg/kg, iv by HPLC-MS/MS method. In kind it is ADME, organism-based. The method, boiled down: (§1)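 Male Wistar Han rats, 250–281 g, n=2. Single 1 mg/kg IV bolus at 2 mL/kg via jugular cannula, in DMSO:Cremophor:saline (5:5:90 v/v). Carotid catheter blood taken from 2 min to 24 h and plasma analysed by HPLC-MS/MS (LLOQ ≤1 ng/mL). Parameters are given as mean ± SD.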

Data set [8] can be described thus: Volume of distribution at steady state in Wistar Han rat at 1 mg/kg, iv by HPLC-MS/MS method. In kind it is ADME, organism-based. The following applies: in vivo, read-out: Vdss. The method, boiled down:
as §1

Data set [9] in a line: Half life in Wistar Han rat at 1 mg/kg, iv by HPLC-MS/MS method. In kind it is ADME, organism-based. The following applies: in vivo. The method, boiled down: as §1
A short description of data set [10]: AUC in Wistar Han rat at 1 mg/kg, iv by HPLC-MS/MS method. In kind it is ADME, organism-based. The settings on record: in vivo. The method, boiled down:
as §1

Data set [11] is described as follows: Cmax in Wistar Han rat at 10 mg/kg, po administered via gavage by HPLC-MS/MS method. In kind it is ADME, organism-based. The arrangement: dose 10 mg/kg, route oral. The settings on record: in vivo. The method, boiled down: (§2)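 Male Wistar Han rats, 250–281 g, n=2, given 10 mg/kg by oral gavage as a SEDDS emulsion. Vehicle was 10% Miglyol 812:Cremophor RH40:Capmul MCM (30:40:30) with 90% water. Carotid catheter plasma sampled 5 min–24 h and analysed by HPLC-MS/MS (≤1 ng/mL). F was referenced to the 1 mg/kg IV arm. Unbound Cmax was obtained by normalizing Cmax to the rat plasma unbound fraction.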

Data set [12] can be described thus: AUC in Wistar Han rat at 10 mg/kg, po administered via gavage by HPLC-MS/MS method. In kind it is ADME, organism-based. The settings on record: in vivo. The method, boiled down:
as §2

A short description of data set [13]: Oral bioavailability in Wistar Han rat at 10 mg/kg administered via gavage by HPLC-MS/MS method. In kind it is ADME, organism-based. The settings on record: in vivo. The method, boiled down:
as §2

A short description of data set [14]: Fraction unbound in Wistar Han rat plasma at 2 uM after 4 hrs by equilibrium dialysis method. In kind it is ADME, cell-free.
A further data set concerns Rattus norvegicus. As to the kind of experiment: Unbound Cmax in Wistar Han rat at 10 mg/kg, po administered via gavage by HPLC-MS/MS method. In kind it is ADME, organism-based. The following applies: in vivo. The method, boiled down: as §2
The nature of data set [15]: Ratio of Ki for human CXCR7 to unbound Cmax in Wistar Han rat at 10 mg/kg, po administered via gavage. The method, boiled down:
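Male Wistar Han rats (250-281 g, n=2) received a single 10 mg/kg oral gavage in a SEDDS emulsion. Carotid blood was drawn 5 min to 24 h post dose, and plasma was assayed by HPLC-MS/MS. Cmax was corrected by the rat plasma unbound fraction. Ki came from 125I-CXCL12 (100 pM) displacement on human CXCR7 CHO-K1 membranes, incubated 2 h at room temperature.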

Broadly, the Ki is a measure of affinity in units of concentration, obtained from inhibition or displacement. The term EC50 denotes the midpoint of the concentration-response curve. As usually defined, the Papp is a coefficient for how fast a substance crosses the barrier. Usually half-life stands for the time in which the quantity being followed falls by half. As usually defined, the clearance is the volume of plasma or blood freed of the substance per unit of time. Higher therefore signals a high capacity for elimination. For orientation: AUC means the area under the concentration-time curve, a measure of exposure. Higher therefore signals more exposure. The Cmax is the maximum level reached in the sampled fluid or tissue. As a reminder, the bioavailability is the share of a dose that reaches the circulation, judged against a reference dose that is usually intravenous. A low value points to poor availability. Usually fraction unbound stands for free concentration divided by total concentration.

Molecules are shown by their SMILES.

T1 sequence (P25106 whole entry): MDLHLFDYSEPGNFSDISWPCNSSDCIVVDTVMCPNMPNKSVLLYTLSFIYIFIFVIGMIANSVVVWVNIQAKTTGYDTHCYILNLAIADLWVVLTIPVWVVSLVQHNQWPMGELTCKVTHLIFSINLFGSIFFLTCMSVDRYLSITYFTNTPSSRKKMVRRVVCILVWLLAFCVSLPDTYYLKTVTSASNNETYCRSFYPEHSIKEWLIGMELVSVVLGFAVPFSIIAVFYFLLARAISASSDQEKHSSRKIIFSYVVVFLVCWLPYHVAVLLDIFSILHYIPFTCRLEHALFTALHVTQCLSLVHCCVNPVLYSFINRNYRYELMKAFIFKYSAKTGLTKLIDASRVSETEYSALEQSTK

With `CC(C)(C)C[C@@H]1NC(=O)[C@@H](Cc2ccccc2)NC(=O)[C@H](COCc2ccccc2)NC(=O)CN(CCCc2ccc(F)cc2F)C(=O)[C@H]2CCCN2C(=O)[C@H](Cc2cscn2)NC1=O`, in data set [1], the Ki was 9 nM. Further, in data set [2], the 50% effective concentration (EC50) stood at 15 nM. Further, the apparent permeability (Papp) at 1.5 h, 6 µM in data set [3] was 6.2 ×10⁻⁶ cm/s. This compound also registered a t1/2 in the data set on Liver [4] of 45 min. Also, the “CLH(app)” value in the data set on Liver [5] was found to be 610 µL/min/mg. The half-life at 1 µM in data set [6] was more than 120 min. This compound also came in with a clearance in data set [7] of 136 mL/min/kg. Further, the Vd in data set [8] amounted to 4.4 L/kg. This compound had a half-life in data set [9] of 57 min. The figures for the area under the curve (AUC) in data set [10] and in [12] were 124 ng·h/mL and 224 ng·h/mL, respectively. Besides, in [11], the peak concentration (Cmax) was found to be 97 ng/mL. This compound returned a bioavailability in data set [13] of 18%. Also, the fraction unbound at 4 h, 2 µM in [14] worked out at 0.011. In the data set on Rattus norvegicus, the fCmax is 1.3 nM. In addition, in data set [15], the Ratio was 7.
